According to ChEMBL document CHEMBL4257585, “Structure-Activity Relationships of Photoswitchable Diarylethene-Based β-Hairpin Peptides as Membranolytic Antimicrobial and Anticancer Agents” (J Med Chem, 2018):
Values after ≈ are worked out from the molar mass of the structure shown.

Legend:
Bacillus subtilis = assay: Antimicrobial activity against Bacillus subtilis DSM 347 after 22 hrs by resazurin dye based spectrophotometry; format: functional; details: DSM 347, 22 h
Procedure, shortened: (§1)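 2-fold broth microdilution in Mueller–Hinton medium; peptide stocks 1024 μg/mL in 50% ethanol. Exponential-phase cultures diluted to OD550 0.2, then 1:100 (B. subtilis) or 1:1000 (E. coli), giving 5 × 10^5 CFU/mL per well. Incubated 22 h, 37 °C, static; then resazurin (0.2 mg/mL solution) added for 2 h at 37 °C, read visually and spectrophotometrically. Tested in both photoforms.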

[1] = Therapeutic index, ratio of HC50 for human RBC to MIC for Bacillus subtilis DSM 347; format: toxicity; details: human red blood cells versus Bacillus subtilis DSM 347
Procedure, shortened: (§2)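 Ratio of HC50 (RBC) to HeLa IC50 or to MIC against B. subtilis or E. coli; values measured in mg/mL and recalculated to μM, 2-fold dilution without curve fitting, accuracy within a factor of 2.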

[2] = Hemolytic activity against human RBC assessed as hemolysis after 30 mins by colorimetric method; format: ADME, cell-based, Erythrocyte; details: human red blood cells (erythrocytes)
Procedure, shortened: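 Human erythrocytes washed twice in isotonic 172 mM Tris-HCl, pH 7.6; peptides dissolved in DMSO, diluted in buffer, two independent 10-step 2-fold series from 256 or 192 μg/mL. HC50 extrapolated as 50% hemolysis concentration.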

[3] = Selective ratio of HC50 for human RBC to IC50 for human HeLa cells; format: toxicity; details: human red blood cells versus HeLa cells; procedure, shortened: as §2
HeLa = assay: Cytotoxicity against human HeLa cells assessed as reduction in cell viability after 24 hrs by MTT assay; format: functional, cell-based
Procedure, shortened: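 HeLa cells seeded at about 5 × 10^4 cells/mL in DMEM with 10% FBS, 2 mM glutamine, gentamicin; 24 h adaptation (37 °C, 5% CO2), then 24 h peptide exposure. MTT 4 h, formazan in DMSO read at 570 nm. 2-fold series 256–0.5 (open) or 512–1 μg/mL (closed), four repetitions; IC50 extrapolated from killing curves. Closed form handled in dim light.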

[4] = Therapeutic index, ratio of HC50 for human RBC to MIC for Escherichia coli DSM 1103; format: toxicity; details: human red blood cells versus Escherichia coli DSM 1103; procedure, shortened: as §2
Escherichia coli = assay: Antimicrobial activity against Escherichia coli DSM 1103 after 22 hrs by resazurin dye based spectrophotometry; format: functional; details: DSM 1103, 22 h; procedure, shortened: as §1

| SMILES | MIC (Bacillus subtilis) | selectivity ratio [1] | HC50 at 0.5 h [2] | selectivity ratio [3] | IC50 (HeLa) | selectivity ratio [4] | MIC (Escherichia coli) |
| --- | --- | --- | --- | --- | --- | --- | --- |
| CC(C)C[C@@H]1NC(=O)[C@H](CCCCN)NC(=O)[C@H](C(C)C)NC(=O)C2=CC3=C4CCCC4=C4C=C(S[C@]4(C)[C@@]3(C)S2)C(=O)[C@H]2CCCN2C(=O)[C@H](C(C)C)NC(=O)[C@H](CCCCN)NC(=O)[C@H](C(C)C)NC(=O)[C@H](CC(C)C)NC(=O)[C@@H](CCCCN)NC(=O)[C@@H]2CCCN2C(=O)[C@@H](Cc2ccccc2)NC(=O)[C@H](C(C)C)NC(=O)[C@H](CCCCN)NC1=O | 2 µM (≈ 3.53 µg/mL) | 7 | 14 µM | 0.8 | 18 µM | 0.2 | 73 µM (≈ 129 µg/mL) |
| Cc1sc2cc1C1=C(CCC1)c1cc(sc1C)C(=O)[C@H]1CCCN1C(=O)[C@H](C)NC(=O)[C@H](CCCN)NC(=O)[C@H](C(C)C)NC(=O)[C@@H]1CCCN1C(=O)[C@@H](Cc1ccccc1)NC(=O)[C@H](CC(C)C)NC(=O)[C@H](CCCN)NC(=O)[C@H](C)NC2=O | 7 µM (≈ 8.47 µg/mL) | 12.4 | 87 µM | 2.2 | 40 µM | 0.8 | 106 µM (≈ 128 µg/mL) |
| CC(C)C[C@@H]1NC(=O)[C@H](CCCN)NC(=O)[C@H](CCCN)NC(=O)C2=CC3=C4CCCC4=C4C=C(S[C@]4(C)[C@@]3(C)S2)C(=O)[C@H]2CCCN2C(=O)[C@H](CC(C)C)NC(=O)[C@H](CCCN)NC(=O)[C@H](C(C)C)NC(=O)[C@@H]2CCCN2C(=O)[C@@H](Cc2ccccc2)NC1=O | 3 µM (≈ 3.89 µg/mL) | 5.7 | 17 µM | 1.4 | 12 µM | 1.4 | 12 µM (≈ 15.5 µg/mL) |
| CC(C)C[C@@H]1NC(=O)C2=CC3=C4CCCC4=C4C=C(S[C@]4(C)[C@@]3(C)S2)C(=O)[C@H]2CCCN2C(=O)[C@H](C(C)C)NC(=O)[C@H](CCCCN)NC(=O)[C@H](CC(C)C)NC(=O)[C@H](CCCCN)NC(=O)[C@@H]2CCCN2C(=O)[C@@H](Cc2ccccc2)NC(=O)[C@H](CCCCN)NC(=O)[C@H](C(C)C)NC(=O)[C@H](CCCCN)NC1=O | 10 µM (≈ 15.7 µg/mL) | 8.2 | 82 µM | 1 | 82 µM | 0.5 | 164 µM (≈ 257 µg/mL) |
| Cc1sc2cc1C1=C(CCC1)c1cc(sc1C)C(=O)[C@H]1CCCN1C(=O)[C@H](CC(C)C)NC(=O)[C@H](CCCN)NC(=O)[C@H](C(C)C)NC(=O)[C@@H]1CCCN1C(=O)[C@@H](Cc1ccccc1)NC(=O)[C@H](CC(C)C)NC(=O)[C@H](CCCN)NC(=O)[C@H](CCCN)NC2=O | 2 µM (≈ 2.59 µg/mL) | 6 | 12 µM | 2 | 6 µM | 0.5 | 25 µM (≈ 32.4 µg/mL) |
| CC(C)C[C@@H]1NC(=O)[C@H](CCCN)NC(=O)[C@H](C)NC(=O)C2=CC3=C4CCCC4=C4C=C(S[C@]4(C)[C@@]3(C)S2)C(=O)[C@H]2CCCN2C(=O)[C@H](C)NC(=O)[C@H](CCCN)NC(=O)[C@H](C(C)C)NC(=O)[C@@H]2CCCN2C(=O)[C@@H](Cc2ccccc2)NC1=O | 40 µM (≈ 48.4 µg/mL) | 4.4 | 175 µM | 1.7 | 106 µM | 0.8 | 212 µM (≈ 257 µg/mL) |
| Cc1sc2cc1C1=C(CCC1)c1cc(sc1C)C(=O)[C@H]1CCCN1C(=O)[C@H](CC(C)C)NC(=O)[C@H](CCCCN)NC(=O)[C@H](C(C)C)NC(=O)[C@H](CCCCN)N(C)C(=O)[C@@H](Cc1ccccc1)NC(=O)[C@H](CC(C)C)NC(=O)[C@H](CCCCN)NC(=O)[C@H](C(C)C)NC2=O | 3 µM (≈ 4.06 µg/mL) | 1.3 | 4 µM | 1.3 | 3 µM | 0.1 | 47 µM (≈ 63.6 µg/mL) |
| Cc1sc2cc1C1=C(CCC1)c1cc(sc1C)C(=O)[C@H]1CCCN1C(=O)[C@H](C(C)C)NC(=O)[C@H](CCCCN)NC(=O)[C@H](C(C)C)NC(=O)[C@H](CC(C)C)NC(=O)[C@@H](CCCCN)NC(=O)[C@@H]1CCCN1C(=O)[C@@H](Cc1ccccc1)NC(=O)[C@H](C(C)C)NC(=O)[C@H](CCCCN)NC(=O)[C@H](CC(C)C)NC(=O)[C@H](CCCCN)NC(=O)[C@H](C(C)C)NC2=O | 1 µM (≈ 1.76 µg/mL) | 1 | 1 µM | 0.3 | 3 µM | 0.1 | 9 µM (≈ 15.9 µg/mL) |
| Cc1sc2cc1C1=C(CCC1)c1cc(sc1C)C(=O)[C@H]1CCCN1C(=O)[C@H](CC(C)C)NC(=O)[C@H](CCCCN)NC(=O)[C@H](C(C)C)NC(=O)[C@H](CCCCN)NC(=O)[C@H](CC(C)C)NC(=O)[C@H](CCCCN)N(C)C(=O)[C@@H](Cc1ccccc1)NC(=O)[C@H](C(C)C)NC(=O)[C@H](CCCCN)NC(=O)[C@H](CC(C)C)NC(=O)[C@H](CCCCN)NC(=O)[C@H](C(C)C)NC2=O | 4 µM (≈ 7.29 µg/mL) | 0.3 | < 1 µM | 0.5 | 2 µM | 0.1 | 18 µM (≈ 32.8 µg/mL) |
| CC(C)C[C@@H]1NC(=O)[C@H](CCCCN)NC(=O)[C@H](C(C)C)NC(=O)C2=CC3=C4CCCC4=C4C=C(S[C@]4(C)[C@@]3(C)S2)C(=O)[C@H]2CCCN2C(=O)[C@H](CC(C)C)NC(=O)[C@H](CCCCN)NC(=O)[C@H](C(C)C)NC(=O)[C@H](CCCCN)N(C)C(=O)[C@@H](Cc2ccccc2)NC1=O | 3 µM (≈ 4.06 µg/mL) | 7.3 | 22 µM | 0.9 | 24 µM | 0.2 | 95 µM (≈ 129 µg/mL) |
| CC(C)C[C@@H]1NC(=O)[C@H](CCCCN)NC(=O)[C@H](C(C)C)NC(=O)C2=CC3=C4CCCC4=C4C=C(S[C@]4(C)[C@@]3(C)S2)C(=O)[C@H]2CCCN2C(=O)[C@H](CC(C)C)NC(=O)[C@H](CCCCN)NC(=O)[C@H](C(C)C)NC(=O)[C@H](CCCCN)NC(=O)[C@H](CC(C)C)NC(=O)[C@@H]2CCCN2C(=O)[C@@H](Cc2ccccc2)NC(=O)[C@H](C(C)C)NC(=O)[C@H](CCCCN)NC1=O | 1 µM (≈ 1.78 µg/mL) | 37 | 37 µM | 1.3 | 28 µM | 1 | 36 µM (≈ 64 µg/mL) |
| CC(C)C[C@@H]1NC(=O)[C@H](CCCN)NC(=O)[C@H](C(C)C)NC(=O)C2=CC3=C4CCCC4=C4C=C(S[C@]4(C)[C@@]3(C)S2)C(=O)[C@H]2CCCN2C(=O)[C@H](C)NC(=O)[C@H](CCCN)NC(=O)[C@H](C(C)C)NC(=O)[C@@H]2CCCN2C(=O)[C@@H](Cc2ccccc2)NC1=O | 13 µM (≈ 16.1 µg/mL) | 3.5 | 45 µM | 1.2 | 39 µM | 0.2 | 207 µM (≈ 256 µg/mL) |
| CC(C)C[C@@H]1NC(=O)[C@H](CCCCN)NC(=O)[C@H](C(C)C)NC(=O)C2=CC3=C4CCCC4=C4C=C(S[C@]4(C)[C@@]3(C)S2)C(=O)[C@H]2CCCN2C(=O)[C@H](CC(C)C)NC(=O)[C@H](CCCCN)NC(=O)[C@H](C(C)C)NC(=O)[C@H](CCCCN)NC(=O)[C@H](CC(C)C)NC(=O)[C@H](CCCCN)N(C)C(=O)[C@@H](Cc2ccccc2)NC(=O)[C@H](C(C)C)NC(=O)[C@H](CCCCN)NC1=O | 1 µM (≈ 1.82 µg/mL) | 9 | 9 µM | 0.5 | 18 µM | 1 | 9 µM (≈ 16.4 µg/mL) |
